Calls of active or inactive are those of the source. The calls are words filed in the database; no cut-off is given here.
Experiments:
[1] = test system: PC-12; test: Neuroprotective activity in amyloid beta-induced cytotoxicity in rat PC12 cells assessed as cell viability pretreated 1 hrs prior to amyloid beta challenge measured after 24 hrs by MTT assay; assay type: functional, cell-based
Outline: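 PC12 cells at 0.5 × 10^4 per well, serum-starved 12 h, then pretreated 1 h with 0.1, 1.0 or 10 µM. Viability was read by MTT (5 mg/ml, 4 h, 37 °C), with formazan dissolved in DMSO and A570 measured. Mean ± SD of triplicate experiments.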

[2] = test system: PC-12; test: Inhibition of amyloid beta-induced apoptosis in rat PC12 cells assessed as decrease in caspase-3 dependent cleavage of Ac-DEVD-pNA administered 1 hr prior to amyloid beta challenge measured after 24 hrs by spectrophotometric analysis; assay type: functional, cell-based
Outline: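 Released pNA was read at 405 nm. Activity was normalised to protein and expressed as fold over control cells. Mean ± SD of triplicate experiments.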

[3] = test system: PC-12; test: Neuroprotective effect against amyloid beta-induced apoptosis in rat PC12 cells assessed as upregulation of PI3K-mediated Akt phosphorylation administered 1 hr prior to amyloid beta challenge measured after 24 hrs by Western blotting; assay type: functional, cell-based
Outline: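 Lysate protein (20 or 30 µg) was run on 12% SDS-PAGE and blotted to nitrocellulose. Blots were probed for p-Akt Ser473 and total Akt (1:1000), with β-actin or GAPDH as loading control, and detected by ECL. Densitometry, mean ± SD, triplicate.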

[4] = test system: PC-12; test: Cytoprotective activity in amyloid beta-induced apoptosis in rat PC12 cells at 10 uM administered 1 hr prior to amyloid beta challenge measured after 24 hrs by using Annexin V/PI staining based flow cytometric analysis; assay type: functional
Outline: (§1)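 Cells were stained with Annexin V-FITC/PI for 15 min in the dark at room temperature and analysed by flow cytometry. Annexin+/PI− cells were scored early apoptotic and double-positive cells late apoptotic. Mean ± SD of triplicate independent experiments.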

[5] = test system: PC-12; test: Inhibition of amyloid beta-induced mitochondrial dysfunction in rat PC12 cells at 0.1 to 10 uM administered 1 hr prior to amyloid beta challenge measured after 24 hrs using JC1 fluorescent dye based flow cytometeric analysis; assay type: functional, cell-based
Outline: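 Cells were loaded with JC-1 for 20 min at 37 °C, pelleted at 600g, resuspended in PBS and analysed by flow cytometry on FL1 (525 nm) and FL2 (575 nm). Membrane potential was expressed as the green/red fluorescence ratio. Mean ± SD, triplicate.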

[6] = molecular target: RAC-alpha serine/threonine-protein kinase (Rattus norvegicus) (UniProt P47196); test: Induction of PIK3-mediated Akt phosphorylation in amyloid beta-induced rat PC12 cells at 10 uM, treated 1 hrs prior to amyloid beta challenge measured after 24 hrs by Western blotting in presence of PI3K inhibitor LY294002 before compound addition; assay type: cell-based; details: PC-12
RAC-alpha serine/threonine-protein kinase (Rattus norvegicus), sequence (P47196 whole entry): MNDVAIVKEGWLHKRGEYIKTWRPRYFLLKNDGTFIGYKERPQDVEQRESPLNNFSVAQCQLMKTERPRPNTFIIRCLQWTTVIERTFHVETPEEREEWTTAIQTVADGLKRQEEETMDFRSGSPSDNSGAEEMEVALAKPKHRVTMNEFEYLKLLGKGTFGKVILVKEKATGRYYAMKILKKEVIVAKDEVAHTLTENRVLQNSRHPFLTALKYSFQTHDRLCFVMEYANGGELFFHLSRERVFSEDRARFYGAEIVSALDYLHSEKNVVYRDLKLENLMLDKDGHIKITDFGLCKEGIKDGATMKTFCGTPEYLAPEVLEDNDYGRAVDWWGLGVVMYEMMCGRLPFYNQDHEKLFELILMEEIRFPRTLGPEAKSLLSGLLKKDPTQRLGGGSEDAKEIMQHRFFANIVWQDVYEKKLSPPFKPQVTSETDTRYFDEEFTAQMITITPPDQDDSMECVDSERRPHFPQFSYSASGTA
Outline: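 Lysates (20 or 30 µg) were run on 12% SDS-PAGE and immunoblotted for p-Akt and total Akt (1:1000) with ECL detection. Densitometry, mean ± SD of triplicate experiments.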

[7] = test system: PC-12; test: Cytoprotective activity in amyloid beta-induced apoptosis in rat PC12 cells at 0.1 uM administered 1 hr prior to amyloid beta challenge measured after 24 hrs by using Annexin V/PI staining based flow cytometric analysis; assay type: functional; outline: as §1
[8] = molecular target: Glycogen synthase kinase-3 beta (Rattus norvegicus) (UniProt P18266); test: Increase in GSK3 beta phosphorylation at Ser9 in amyloid beta-induced rat PC12 cells at 0.1 to 10 uM administered 1 hrs prior to amyloid beta challenge measured after 24 hrs by Western blotting pretreated with PI3K inhibitor LY294002 before compound addition; assay type: cell-based; details: PC-12
Glycogen synthase kinase-3 beta (Rattus norvegicus), sequence (P18266 whole entry, looked up): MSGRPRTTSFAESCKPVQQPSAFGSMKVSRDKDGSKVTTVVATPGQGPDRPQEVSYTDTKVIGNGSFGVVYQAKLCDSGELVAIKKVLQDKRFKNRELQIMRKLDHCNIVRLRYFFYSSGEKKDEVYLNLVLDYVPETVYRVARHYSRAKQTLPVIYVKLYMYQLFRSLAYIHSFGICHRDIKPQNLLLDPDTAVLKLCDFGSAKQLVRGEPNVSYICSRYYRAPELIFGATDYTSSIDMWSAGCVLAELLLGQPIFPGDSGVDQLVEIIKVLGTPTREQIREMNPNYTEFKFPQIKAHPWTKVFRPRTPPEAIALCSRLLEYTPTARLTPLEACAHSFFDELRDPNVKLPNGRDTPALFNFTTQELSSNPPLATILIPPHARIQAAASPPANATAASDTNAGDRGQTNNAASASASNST
Outline: (§2)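 Lysates (20 or 30 µg) were run on 12% SDS-PAGE and immunoblotted for pSer9 GSK-3β and total GSK-3β (1:1000), with β-actin or GAPDH as loading control. Blots shown represent three independent experiments.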

[9] = test system: PC-12; test: Cytoprotective activity in amyloid beta-induced apoptosis in rat PC12 cells administered 1 hr prior to amyloid beta challenge measured after 24 hrs by using Annexin V/PI staining based flow cytometric analysis; assay type: functional, cell-based; outline: as §1
[10] = test system: PC-12; test: Neuroprotective effect against amyloid beta-induced rat PC12 cells assessed as increase of Bcl-2 expression at 0.1 to 10 uM administered 1 hrs prior to amyloid beta challenge measured after 24 hrs by Western blotting pretreated with PI3K inhibitor LY294002 before compound addition; assay type: functional, cell-based
Outline: (§3)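 Lysates (20 or 30 µg) were separated on 12% gels, blotted and probed with anti-Bcl-2 (1:200), with β-actin or GAPDH as loading control. Detection was by ECL.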

[11] = test system: PC-12; test: Neuroprotective activity in amyloid beta-induced rat PC12 cells assessed as increase of Bcl-2 expression at 0.1 to 10 uM administered 1 hrs prior to amyloid beta challenge measured after 24 hrs by Western blotting; assay type: functional, cell-based; outline: as §3
[12] = test system: PC-12; test: Cytoprotective activity in amyloid beta-induced apoptosis in rat PC12 cells at 1 uM administered 1 hr prior to amyloid beta challenge measured after 24 hrs by using Annexin V/PI staining based flow cytometric analysis; assay type: functional; outline: as §1
[13] = molecular target: T1, Acetylcholinesterase (Rattus norvegicus) (UniProt P37136); test: Inhibition of AChE activity in amyloid beta25-35-induced rat PC12 cells at 0.1 to 10 uM, 1 hrs prior to induction after 24 hrs by Ellman assay; assay type: cell-based; details: PC-12
T1 sequence (whole entry): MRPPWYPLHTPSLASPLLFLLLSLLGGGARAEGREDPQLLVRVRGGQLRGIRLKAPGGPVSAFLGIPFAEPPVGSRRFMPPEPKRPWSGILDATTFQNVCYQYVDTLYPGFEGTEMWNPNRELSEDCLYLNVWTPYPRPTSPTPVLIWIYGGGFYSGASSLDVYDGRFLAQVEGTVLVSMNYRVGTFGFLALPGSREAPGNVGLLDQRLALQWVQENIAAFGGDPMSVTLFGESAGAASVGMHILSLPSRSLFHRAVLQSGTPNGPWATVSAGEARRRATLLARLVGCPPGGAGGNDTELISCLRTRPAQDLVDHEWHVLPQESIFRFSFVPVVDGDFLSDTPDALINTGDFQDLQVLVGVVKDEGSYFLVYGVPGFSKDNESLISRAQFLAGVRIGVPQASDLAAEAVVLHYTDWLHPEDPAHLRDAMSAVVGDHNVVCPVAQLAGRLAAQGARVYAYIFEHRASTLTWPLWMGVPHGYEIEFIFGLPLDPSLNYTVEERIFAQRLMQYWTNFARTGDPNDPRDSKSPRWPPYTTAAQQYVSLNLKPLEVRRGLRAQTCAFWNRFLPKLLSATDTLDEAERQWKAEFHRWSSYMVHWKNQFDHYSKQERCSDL
Outline: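 Rat PC12 cells in DMEM/10% FBS, serum-starved 12 h, were pretreated 1 h, then exposed 24 h to 30 µM Aβ25-35 (1 mM in water, pre-aggregated 72 h at 37 °C). Lysates were made in high ionic strength buffer (1 M NaCl, Triton X-100, EDTA) and spun 12,000 rpm 20 min at 4 °C. AChE activity in the supernatant was read by Ellman method; three independent experiments.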

[14] = molecular target: Glycogen synthase kinase-3 beta (Rattus norvegicus) (UniProt P18266); test: Increase in GSK3 beta phosphorylation at Ser9 in amyloid beta-induced rat PC12 cells at 0.1 to 10 uM administered 1 hrs prior to amyloid beta challenge measured after 24 hrs by Western blotting; assay type: cell-based; details: PC-12; outline: as §2

COc1ccc(-c2cc(=O)c3c(O)cc(O[C@@H]4O[C@H](CO[C@@H]5O[C@@H](C)[C@H](O)[C@@H](O)[C@H]5O)[C@@H](O)[C@H](O)[C@H]4O)cc3o2)cc1 [ACACIIN]
Activity [1]: Dose-dependent effect | inhibition [2]: Dose-dependent effect | Activity [3]: Active | Activity [4]: 7.32% | inhibition [5]: Active | Activity [6]: inactive | Activity [7]: 20.52% | Activity [8]: inactive | Activity [9]: Dose-dependent effect | Activity [10]: inactive | Activity [11]: Active | Activity [12]: 11.57% | inhibition [13]: Active | Activity [14]: Active

From ChEMBL document CHEMBL1817651, “Neuroprotective effects of linarin through activation of the PI3K/Akt pathway in amyloid-β-induced neuronal cell death” (2011)
